Reference: ChEMBL document CHEMBL5316295, “Systematic Design of Adenosine Analogs as Inhibitors of a Clostridioides difficile-Specific DNA Adenine Methyltransferase Required for Normal Sporulation and Persistence” (J Med Chem, 2023)
Calls of active or inactive are those of the source. The calls are words filed in the database; no cut-off is given here.

What was measured:
[1] = (§1) Inhibition of Clostridioides difficile-specific DNA adenine methyltransferase mediated methylation using 5'-CGA TTC AAA AAG TCC CAA G-3' and 3'-GCT AAG TTT TTC AGG GTT C-5' as substrate and SAM as cosubstrate preincubated for 5 mins followed by substrate and cosubstrate addition and measured after 3 mins by MTase glo assay
[2] = Binding affinity to Clostridioides difficile-specific DNA adenine methyltransferase by MicroCal PEAQ-ITC instrument analysis
Clostridioides difficile [3] = test: as §1, with “as cosubstrate at 1 to 10 uM preincubated for” for “as cosubstrate preincubated for”; settings: dose 1-10 µM, time 8.0 min
[4] = as §1, with “PDB 8CXS” for “mediated methylation”, “MTase-Glo” for “MTase glo”
In short: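 Reaction started with 2.5 μM dsDNA and 40 μM SAM (final), run 3 min, then quenched with 0.1% TFA. SAH measured by MTase-Glo luminescence against an SAH standard curve.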

[5] = Binding affinity to Clostridioides difficile-specific DNA adenine methyltransferase PDB 8CXS by MicroCal PEAQ ITC analysis
In short: (§2)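 Test compound (200–900 μM) titrated into CamA (20–60 μM) at 25 °C in 325 mM NaCl, 20 mM Tris–HCl pH 7.5, 0.5 mM TCEP, 10% DMSO; 0.2 μL initial plus 18 × 2 μL injections. Reverse titration used for poorly soluble compounds. Data fitted to a one-site model with offset subtracted; K_D, ΔH, −TΔS and ΔG derived from the fit.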

[6] = as §1, with “PDB 7RFM” for “mediated methylation”, “MTase-Glo” for “MTase glo”
In short: (§3)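 Then 2.5 μM 19-bp dsDNA and 40 μM SAM were added, 3 min at ~22 °C, TFA quench (0.1%). Luminescent SAH readout against a serially diluted SAH standard curve; IC50 and Hill slope reported.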

[7] = Binding affinity to Clostridioides difficile-specific DNA adenine methyltransferase PDB 7RFM by MicroCal PEAQ ITC analysis
In short: (§4)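 CamA (pXC2184 construct) in 325 mM NaCl, 20 mM Tris–HCl pH 7.5, 0.5 mM TCEP, 10% DMSO at 25 °C; 200–900 μM compound titrated into 20–60 μM protein (0.2 μL initial injection then 18 × 2 μL; reverse titration for poorly soluble compounds). Data fitted to a one-site model with offset subtracted to obtain K_D.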

Clostridioides difficile [8] = test: (§5) Inhibition of Clostridioides difficile-specific DNA adenine methyltransferase using 5'-CGA TTC AAA AAG TCC CAA G-3' and 3'-GCT AAG TTT TTC AGG GTT C-5' as substrate and SAM as cosubstrate at 50 uM preincubated for 5 mins followed by substrate and cosubstrate addition and measured after 3 mins by MTase-Glo assay; settings: time 8.0 min
[9] = as §5, with “methyltransferase PDB 7RFL” for “methyltransferase”, “cosubstrate” for “cosubstrate at 50 uM”; in short: as §3
[10] = Binding affinity to Clostridioides difficile-specific DNA adenine methyltransferase PDB 7RFL by MicroCal PEAQ ITC analysis; in short: as §4
[11] = as §5, with “methyltransferase PDB 7RFK” for “methyltransferase”, “cosubstrate” for “cosubstrate at 50 uM”; in short: as §3
[12] = Binding affinity to Clostridioides difficile-specific DNA adenine methyltransferase PDB 7RFK by MicroCal PEAQ ITC analysis; in short: as §4
Caulobacter vibrioides = test: Inhibition of Caulobacter vibrioides CcrM using 5'-CGA TTC AAA AAG TCC CAA G-3' and 3'-GCT AAG TTT TTC AGG GTT C-5' as substrate and SAM as cosubstrate at 10 uM incubated for 5 mins
In short: (§6)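 Conditions were enzyme 0.1 μM, DNA 5 μM, SAM 30 μM, inhibitor 10 μM, at ~22 °C in 50 mM Tris–HCl pH 7.5, 100 mM NaCl, 1 mM DTT, 0.25% DMSO, run 5 min. Substrate and SAM levels were above K_M.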

[13] = biological target: T1, DNA adenine methylase (Escherichia coli K-12) (UniProt P0AEE8); test: Inhibition of Escherichia coli Dam using 5'-CCG CGG ATC CTG CT-3' and 3'-GGC GCC TAG GAC GA-5' as substrate and SAM as cosubstrate at 10 uM incubated for 5 mins; in short: as §6
T1 sequence (whole entry): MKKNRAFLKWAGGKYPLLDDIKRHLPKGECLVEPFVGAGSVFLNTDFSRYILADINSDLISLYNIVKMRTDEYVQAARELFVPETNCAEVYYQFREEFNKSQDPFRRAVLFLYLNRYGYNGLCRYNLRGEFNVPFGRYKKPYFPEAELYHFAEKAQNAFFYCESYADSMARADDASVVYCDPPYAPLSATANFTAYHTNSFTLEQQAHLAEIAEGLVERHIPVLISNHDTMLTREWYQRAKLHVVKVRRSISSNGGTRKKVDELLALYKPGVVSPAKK

[14] = biological target: mRNA (2'-O-methyladenosine-N(6)-)-methyltransferase (Homo sapiens) (UniProt Q9H4Z3); test: Inhibition of human PCIF1 using m7GpppAmG as substrate and SAM as cosubstrate at 10 uM incubated for 15 mins
Chain of mRNA (2'-O-methyladenosine-N(6)-)-methyltransferase (Homo sapiens) (Q9H4Z3 whole entry): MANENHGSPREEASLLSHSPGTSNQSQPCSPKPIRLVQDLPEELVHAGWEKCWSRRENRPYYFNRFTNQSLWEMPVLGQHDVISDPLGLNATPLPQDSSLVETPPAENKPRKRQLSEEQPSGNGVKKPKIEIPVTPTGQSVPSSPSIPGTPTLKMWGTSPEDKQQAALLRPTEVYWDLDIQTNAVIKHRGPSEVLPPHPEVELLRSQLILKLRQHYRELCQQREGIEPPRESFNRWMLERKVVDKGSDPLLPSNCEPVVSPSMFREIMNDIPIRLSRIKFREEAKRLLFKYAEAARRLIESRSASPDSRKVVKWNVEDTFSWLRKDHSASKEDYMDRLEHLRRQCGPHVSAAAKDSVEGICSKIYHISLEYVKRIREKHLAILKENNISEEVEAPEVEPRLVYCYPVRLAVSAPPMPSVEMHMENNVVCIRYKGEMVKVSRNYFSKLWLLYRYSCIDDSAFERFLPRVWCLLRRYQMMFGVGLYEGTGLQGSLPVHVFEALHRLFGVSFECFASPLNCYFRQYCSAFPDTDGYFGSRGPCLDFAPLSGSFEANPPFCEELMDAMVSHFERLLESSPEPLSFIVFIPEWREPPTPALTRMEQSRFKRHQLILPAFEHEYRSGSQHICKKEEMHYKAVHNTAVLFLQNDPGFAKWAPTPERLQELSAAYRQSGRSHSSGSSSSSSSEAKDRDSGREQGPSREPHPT
In short: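 Enzyme 0.1 μM with 5 μM RNA, 30 μM SAM and 10 μM inhibitor at ~22 °C in 50 mM Tris–HCl pH 7.5, 100 mM NaCl, 1 mM DTT, 0.25% DMSO. PCIF1 run 15 min with capped RNA; MettL5-Trm112 run 1 h with ssRNA.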

[15] = biological target: DNMT3A-DNMT3L (Mus musculus) (UniProt O88508+Q9CWR8); test: Inhibition of mouse DNMT3A/DNMT3L using 5'-G CATGCGTTCTAATTAGAAUGCATG-3' and 3'-GTA CGS AAG ATT AAT CTT GCG TAC G-5' as substrate and SAM as cosubstrate at 10 uM incubated for 1 hr; format: protein-complex assay
Chain of DNMT3A-DNMT3L (Mus musculus) (Q9CWR8 whole entry, looked up, other chains not shown): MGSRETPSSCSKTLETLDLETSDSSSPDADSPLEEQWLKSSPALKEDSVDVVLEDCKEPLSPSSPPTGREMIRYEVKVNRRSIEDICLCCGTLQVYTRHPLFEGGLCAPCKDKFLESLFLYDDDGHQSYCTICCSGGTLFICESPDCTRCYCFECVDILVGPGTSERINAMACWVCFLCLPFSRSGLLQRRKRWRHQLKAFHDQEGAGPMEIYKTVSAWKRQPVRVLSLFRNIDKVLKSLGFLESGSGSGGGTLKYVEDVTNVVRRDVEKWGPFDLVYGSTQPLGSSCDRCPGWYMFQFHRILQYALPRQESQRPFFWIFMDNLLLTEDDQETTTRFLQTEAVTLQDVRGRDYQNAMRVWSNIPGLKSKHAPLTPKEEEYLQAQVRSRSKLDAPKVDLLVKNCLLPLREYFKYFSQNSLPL
In short: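 Dnmt3a-3L (0.5 μM) with 5 μM dsDNA, 25 μM SAM and 10 μM inhibitor in 20 mM Tris pH 7.5, 40 mM NaCl, 4 mM DTT, 20% glycerol, run 1 h at 37 °C.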

[16] = biological target: Histone-lysine N-methyltransferase, H3 lysine-79 specific (Homo sapiens) (UniProt Q8TEK3); test: (§7) Inhibition of human DOT1L using oligonucleosome as substrate and 3H-SAM as cosubstrate at 10 uM pretreated with compound for 20 mins in presence of oligonucleosome followed by cosubstrate addition and measured after 1 hr; settings: time 80.0 min
Chain of Histone-lysine N-methyltransferase, H3 lysine-79 specific (Homo sapiens) (Q8TEK3 whole entry, looked up): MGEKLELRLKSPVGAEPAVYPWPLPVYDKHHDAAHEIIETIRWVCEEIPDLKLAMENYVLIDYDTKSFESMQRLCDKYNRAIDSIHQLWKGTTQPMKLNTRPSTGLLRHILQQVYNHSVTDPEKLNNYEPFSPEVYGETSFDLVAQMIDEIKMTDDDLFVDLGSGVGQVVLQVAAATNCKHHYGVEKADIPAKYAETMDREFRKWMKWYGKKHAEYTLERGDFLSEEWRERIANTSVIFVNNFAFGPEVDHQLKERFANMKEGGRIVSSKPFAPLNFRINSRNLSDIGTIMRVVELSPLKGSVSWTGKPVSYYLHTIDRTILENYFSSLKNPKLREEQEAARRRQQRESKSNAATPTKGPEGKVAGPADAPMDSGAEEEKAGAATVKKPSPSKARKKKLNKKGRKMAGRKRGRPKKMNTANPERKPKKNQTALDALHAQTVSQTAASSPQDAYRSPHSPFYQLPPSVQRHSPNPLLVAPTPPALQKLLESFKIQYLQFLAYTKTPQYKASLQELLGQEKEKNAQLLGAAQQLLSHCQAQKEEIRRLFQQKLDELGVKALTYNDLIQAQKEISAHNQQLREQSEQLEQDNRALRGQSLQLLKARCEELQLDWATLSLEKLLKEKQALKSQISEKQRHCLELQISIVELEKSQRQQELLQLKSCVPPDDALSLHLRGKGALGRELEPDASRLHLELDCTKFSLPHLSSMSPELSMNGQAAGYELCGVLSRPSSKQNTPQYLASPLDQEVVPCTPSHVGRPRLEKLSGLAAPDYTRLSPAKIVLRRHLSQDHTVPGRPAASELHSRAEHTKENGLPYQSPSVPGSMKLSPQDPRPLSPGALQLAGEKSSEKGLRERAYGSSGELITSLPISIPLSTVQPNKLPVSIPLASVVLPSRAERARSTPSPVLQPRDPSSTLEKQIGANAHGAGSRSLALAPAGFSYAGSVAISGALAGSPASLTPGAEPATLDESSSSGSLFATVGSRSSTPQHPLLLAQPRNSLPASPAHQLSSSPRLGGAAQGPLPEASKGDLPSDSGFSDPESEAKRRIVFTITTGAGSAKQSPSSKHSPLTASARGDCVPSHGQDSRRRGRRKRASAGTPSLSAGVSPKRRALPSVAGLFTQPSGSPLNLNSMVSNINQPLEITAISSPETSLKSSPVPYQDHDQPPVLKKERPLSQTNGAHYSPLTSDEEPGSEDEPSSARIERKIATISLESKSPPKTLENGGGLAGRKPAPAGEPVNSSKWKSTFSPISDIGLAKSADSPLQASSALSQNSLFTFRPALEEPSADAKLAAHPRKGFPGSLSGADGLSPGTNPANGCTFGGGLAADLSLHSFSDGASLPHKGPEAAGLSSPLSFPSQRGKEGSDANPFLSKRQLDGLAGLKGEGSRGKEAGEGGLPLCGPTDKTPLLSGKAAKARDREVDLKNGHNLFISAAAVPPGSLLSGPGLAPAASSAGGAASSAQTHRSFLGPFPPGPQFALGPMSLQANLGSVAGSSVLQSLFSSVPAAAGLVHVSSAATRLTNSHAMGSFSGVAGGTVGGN
In short: (§8)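 Enzymes (DOT1L 1 nM; EZH2, G9a, PRMT1 5 nM) mixed with substrate (0.05 mg/mL oligonucleosomes for DOT1L; 0.05 mg/mL core histone for EZH2; 5 μM H3 1–21 peptide for G9a; 5 μM H4 for PRMT1). Compound (10 μM) added for 20 min at room temperature, then 1 μM ³H-SAM for 1 h at 30 °C; filter-paper read-out. Triplicates, mean ± SD.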

[17] = biological target: T2, Histone-lysine N-methyltransferase EHMT2 (Homo sapiens) (UniProt Q96KQ7); test: as §7, with “G9a (913 to 1193 residues) expressed in Escherichia coli BL21 (DE3)-gold cells” for “DOT1L”, “histone H3 (1 to 21 residues)” for “oligonucleosome”; settings: time 80.0 min; in short: as §8
T2 sequence (whole entry): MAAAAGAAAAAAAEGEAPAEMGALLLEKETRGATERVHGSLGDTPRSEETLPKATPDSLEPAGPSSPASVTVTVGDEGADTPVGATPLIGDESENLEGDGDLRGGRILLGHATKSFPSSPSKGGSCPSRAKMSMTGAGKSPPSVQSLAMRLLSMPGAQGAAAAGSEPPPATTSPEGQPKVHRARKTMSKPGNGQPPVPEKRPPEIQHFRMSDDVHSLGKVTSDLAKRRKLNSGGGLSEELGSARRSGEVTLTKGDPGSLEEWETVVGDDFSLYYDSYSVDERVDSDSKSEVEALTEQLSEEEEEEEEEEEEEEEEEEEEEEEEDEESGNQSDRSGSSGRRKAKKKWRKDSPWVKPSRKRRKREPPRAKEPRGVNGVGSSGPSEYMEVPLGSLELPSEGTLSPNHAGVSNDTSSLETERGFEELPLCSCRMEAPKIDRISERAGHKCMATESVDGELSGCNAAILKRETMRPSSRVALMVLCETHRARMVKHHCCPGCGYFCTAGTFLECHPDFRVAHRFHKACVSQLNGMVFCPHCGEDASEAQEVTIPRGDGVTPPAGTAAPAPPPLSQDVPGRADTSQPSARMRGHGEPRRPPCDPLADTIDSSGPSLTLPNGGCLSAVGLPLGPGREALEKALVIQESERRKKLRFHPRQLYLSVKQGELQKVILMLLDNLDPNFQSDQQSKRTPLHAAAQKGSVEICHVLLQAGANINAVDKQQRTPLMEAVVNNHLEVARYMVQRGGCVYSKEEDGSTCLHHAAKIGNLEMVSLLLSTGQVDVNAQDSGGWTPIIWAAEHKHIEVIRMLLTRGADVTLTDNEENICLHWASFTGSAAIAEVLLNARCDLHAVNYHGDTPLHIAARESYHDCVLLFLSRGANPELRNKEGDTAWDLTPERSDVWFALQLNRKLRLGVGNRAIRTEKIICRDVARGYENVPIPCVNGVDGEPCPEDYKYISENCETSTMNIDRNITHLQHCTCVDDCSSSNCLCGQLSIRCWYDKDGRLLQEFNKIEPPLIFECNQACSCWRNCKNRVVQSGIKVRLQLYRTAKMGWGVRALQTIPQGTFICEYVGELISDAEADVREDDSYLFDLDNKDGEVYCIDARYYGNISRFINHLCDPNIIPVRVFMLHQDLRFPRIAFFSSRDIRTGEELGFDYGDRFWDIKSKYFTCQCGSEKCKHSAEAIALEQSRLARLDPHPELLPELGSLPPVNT

[18] = biological target: Protein arginine N-methyltransferase 1 (Homo sapiens) (UniProt Q99873); test: Inhibition of PRMT1 (unknown origin) using histone H4 as substrate and 3H-SAM as cosubstrate at 10 uM pretreated with compound for 20 mins in presence of histone H4 followed by cosubstrate addition and measured after 1 hr; settings: time 80.0 min; in short: as §8
Chain of Protein arginine N-methyltransferase 1 (Homo sapiens) (Q99873 whole entry, looked up): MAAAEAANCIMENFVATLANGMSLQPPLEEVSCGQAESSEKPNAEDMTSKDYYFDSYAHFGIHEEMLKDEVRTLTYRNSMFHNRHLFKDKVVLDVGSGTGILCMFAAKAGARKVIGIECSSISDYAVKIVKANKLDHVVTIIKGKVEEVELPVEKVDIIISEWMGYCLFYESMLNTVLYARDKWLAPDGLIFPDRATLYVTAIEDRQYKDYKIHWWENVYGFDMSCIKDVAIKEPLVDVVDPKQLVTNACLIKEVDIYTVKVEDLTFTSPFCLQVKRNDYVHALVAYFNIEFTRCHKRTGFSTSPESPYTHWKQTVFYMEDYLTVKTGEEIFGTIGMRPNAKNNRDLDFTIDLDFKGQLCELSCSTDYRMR

[19] = Binding affinity to Clostridioides difficile-specific DNA adenine methyltransferase by MicroCal PEAQ ITC analysis; in short: as §2
Clostridioides difficile [20] = test: Binding affinity to Clostridioides difficile-specific DNA adenine methyltransferase assessed as change in enthalpy by MicroCal PEAQ-ITC instrument analysis; in short: as §2

## OC[C@H]1O[C@@H](n2cnc3c(NCCCC4CCNCC4)ncnc32)[C@H](O)[C@@H]1O
[1]
  IC50: 3.8 µM

## OC[C@H]1O[C@@H](n2cnc3c(N[C@H]4CCc5ccccc54)ncnc32)[C@H](O)[C@@H]1O
[1]
  IC50: 43 µM
[2]
  Kd: 49 µM

## CC(C)(C)OC(=O)NCCC1CCN(c2ncnc3c2ncn3[C@@H]2O[C@H](CO)[C@@H](O)[C@H]2O)CC1
Clostridioides difficile [3]
  inhibition: inactive

## OC[C@H]1O[C@@H](n2cnc3c(NCc4ccc(O)cc4)ncnc32)[C@H](O)[C@@H]1O
[1]
  IC50: 4.8 µM
[2]
  Kd: 5.3 µM

## CSC[C@H]1O[C@@H](n2cnc3c(N)ncnc32)[C@H](O)[C@@H]1O [METHYLTHIOADENOSINE]
[4]
  IC50: 18 µM
[5]
  Kd: 10 µM
[1]
  IC50: 18 µM
[2]
  Kd: 11 µM

## OC[C@H]1O[C@@H](n2cnc3c(NCCCCCc4ccccc4)ncnc32)[C@H](O)[C@@H]1O
[1]
  IC50: 1.3 µM
[2]
  Kd: 1.3 µM

## OC[C@H]1O[C@@H](n2cnc3c(NCCCCc4ccccc4)ncnc32)[C@H](O)[C@@H]1O
[1]
  IC50: 1.6 µM
[2]
  Kd: 1.6 µM

## CC(C)N(CCCNC(=O)Nc1ccc(C(C)(C)C)cc1)C[C@H]1O[C@@H](n2ccc3c(N)ncnc32)[C@H](O)[C@@H]1O
[6]
  IC50: 43 µM
[7]
  Kd: 18 µM

## Nc1ccc(CCCNc2ncnc3c2ncn3[C@@H]2O[C@H](CO)[C@@H](O)[C@H]2O)cc1
[1]
  IC50: 1.4 µM
[2]
  Kd: 1.5 µM

## CC(C)N(CCCNC(=O)Nc1ccc(C(C)(C)C)cc1)C[C@H]1O[C@@H](n2cc(Br)c3c(N)ncnc32)[C@H](O)[C@@H]1O
Clostridioides difficile [8]
  inhibition: Active
[9]
  IC50: 4.7 µM
[10]
  Kd: 6.3 µM

## CC(C)(C)OC(=O)N1CCC(CNc2ncnc3c2ncn3[C@@H]2O[C@H](CO)[C@@H](O)[C@H]2O)CC1
[1]
  IC50: 2 µM
[2]
  Kd: 1.1 µM

## Nc1ccc(CCNc2ncnc3c2ncn3[C@@H]2O[C@H](CO)[C@@H](O)[C@H]2O)cc1
[2]
  Kd: 18 µM

## OC[C@H]1O[C@@H](n2cnc3c(NCc4ccccc4)ncnc32)[C@H](O)[C@@H]1O [N6-BENZYLADENOSINE]
[1]
  IC50: 15 µM
[2]
  Kd: 13 µM

## Nc1ncnc2c1ncn2[C@@H]1O[C@H](C[C@@H](N)CC[C@H](N)C(=O)O)[C@@H](O)[C@H]1O [SINEFUNGIN]
[11]
  IC50: 24 µM
[12]
  Kd: 23 µM
Caulobacter vibrioides
  inhibition: Active
[13]
  inhibition: Active
[14]
  inhibition: Active
[15]
  inhibition: Active

## Nc1ncnc2c1ncn2[C@@H]1O[C@H](CSCC[C@H](N)C(=O)O)[C@@H](O)[C@H]1O
[16]
  inhibition: Active
[17]
  inhibition: Active
[18]
  inhibition: Active

## Nc1ncnc2c1ncn2[C@@H]1O[C@H](CO)[C@@H](O)[C@H]1O [ADENOSINE]
[19]
  Kd: > 70 µM

## OC[C@H]1O[C@@H](n2cnc3c(NCCc4ccccc4)ncnc32)[C@H](O)[C@@H]1O
[1]
  IC50: 2.5 µM
[2]
  Kd: 2.9 µM

## OC[C@H]1O[C@@H](n2cnc3c(NCCCc4ccccc4)ncnc32)[C@H](O)[C@@H]1O
[1]
  IC50: 0.7 µM
[2]
  Kd: 0.5 µM

## CC(C)(C)OC(=O)N1CCC2(CCN(c3ncnc4c3ncn4[C@@H]3O[C@H](CO)[C@@H](O)[C@H]3O)CC2)C1
Clostridioides difficile [3]
  inhibition: inactive

## Nc1ccc(CNc2ncnc3c2ncn3[C@@H]2O[C@H](CO)[C@@H](O)[C@H]2O)cc1
Clostridioides difficile [20]
  deltaH: -12.2 kcal/mol
[1]
  IC50: 10 µM
[2]
  Kd: 14 µM
